Measurements published in ChEMBL document CHEMBL1156084, “Synthesis and structure-activity relationships of pyrazolodiazepine derivatives as human P2X7 receptor antagonists” (Bioorg Med Chem Lett, 2009).
Blank lines part the entries; values can stand above or below the compound they belong to.

What was measured:
Assay type in all cases: functional, cell-based
[1] = molecular target: T1, P2X purinoceptor 7 (Homo sapiens) (UniProt Q99572); experiment: Antagonist activity at human P2X7 receptor expressed in HEK293 cells assessed as inhibition of BzATP-induced fluorescent ethidium accumulation; conditions: concentration not given here
T1 sequence (whole entry): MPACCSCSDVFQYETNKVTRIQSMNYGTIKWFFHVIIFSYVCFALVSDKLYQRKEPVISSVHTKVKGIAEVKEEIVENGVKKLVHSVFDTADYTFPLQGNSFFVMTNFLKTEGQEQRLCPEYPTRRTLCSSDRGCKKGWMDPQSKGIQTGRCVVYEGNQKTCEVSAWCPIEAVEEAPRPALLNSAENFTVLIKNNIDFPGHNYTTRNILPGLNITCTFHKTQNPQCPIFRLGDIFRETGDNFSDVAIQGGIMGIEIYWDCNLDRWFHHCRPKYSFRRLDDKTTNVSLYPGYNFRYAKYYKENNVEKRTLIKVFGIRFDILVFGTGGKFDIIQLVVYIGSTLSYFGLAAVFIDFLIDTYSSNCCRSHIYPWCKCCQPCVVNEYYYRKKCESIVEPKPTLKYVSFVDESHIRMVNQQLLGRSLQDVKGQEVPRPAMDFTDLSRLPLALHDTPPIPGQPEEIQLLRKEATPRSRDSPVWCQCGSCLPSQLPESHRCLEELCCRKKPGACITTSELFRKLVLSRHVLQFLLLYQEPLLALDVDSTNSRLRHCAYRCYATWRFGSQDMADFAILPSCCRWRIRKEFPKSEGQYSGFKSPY
How it was run: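 Adherent HEK293 cells stably transfected with human P2X7 cDNA, resuspended at 2.5×10^6 cells/mL in HEPES buffer (mM: ethidium bromide 0.1, EDTA 1, glucose 5, HEPES 20, KCl 140; pH 7.4). Cells added to compound wells, then BzATP, and incubated 120 min at 37 °C. Ethidium uptake read by fluorescence (ex 530/20, em 590/20). IC50 is the mean from dose–response curves of at least three experiments.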

P2X purinoceptor 7 = molecular target: T2, P2X purinoceptor 7 (Homo sapiens, UniProt Q99572); experiment: Antagonist activity at human P2X7 receptor expressed in HEK293 cells assessed as inhibition of BzATP-induced fluorescent ethidium accumulation […]
T2 sequence (Q99572 whole entry): T1 sequence (whole entry)
How it was run: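 Human P2X7-expressing HEK293 cells at 2.5×10^6 cells/mL in pH 7.4 HEPES/KCl/EDTA/glucose buffer containing 0.1 mM ethidium bromide. Compound tested at 10 μM, then BzATP added, and cells held 120 min at 37 °C. Ethidium accumulation measured by fluorescence (ex 530/20, em 590/20) and expressed as % inhibition, mean ± SD of three repeats.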

[2] = molecular target: T1, P2X purinoceptor 7 (Homo sapiens); experiment: Antagonist activity at P2X7 receptor in IFN-gamma/LPS-differentiated human THP1 cells assessed as inhibition of BzATP-induced IL1-beta release at 10 uM treated 30 mins prior to BzATP addition by ELISA; conditions: THP-1
How it was run: (§1)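 THP-1 cells differentiated and primed 3 h with 25 ng/mL LPS plus 10 ng/ml IFNγ. Compound added 30 min before stimulation with 1 mM BzATP for 30 min. Supernatants cleared by centrifugation (1000 rpm, 5 min), and mature human IL-1β quantified by ELISA.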

[3] = molecular target: T1, P2X purinoceptor 7 (Homo sapiens); experiment: Antagonist activity at P2X7 receptor in IFN-gamma/LPS-differentiated human THP1 cells assessed as inhibition of BzATP-induced IL1-beta release treated 30 mins prior to BzATP addition by ELISA; conditions: THP-1; how it was run: as §1

Compound: Cc1cc(O)ccc1CN1C[C@@H](COC(=O)c2cn(C)c3ccccc23)NC(=O)c2nn(CCc3ccccc3)cc21
- inhibition [1]: 30%

Compound: CC(C)(C)OC(=O)N1CCC(CCn2cc3c(n2)C(=O)N[C@@H](Cc2ccccc2)CN3C(=O)C2CC2)CC1
- inhibition [1]: 61%
- IC50 (P2X purinoceptor 7): 13000 nM

Compound: O=C1N[C@@H](Cc2ccccc2)CN(C(=O)C2CC2)c2cn(CCC3CCNCC3)nc21
- inhibition [1]: 13%

Compound: CC(C)(C)OC(=O)N1CCC(CCn2cc3c(n2)C(=O)N[C@H](Cc2ccccc2)CN3C(=O)C2CC2)CC1
- inhibition [1]: 70%
- IC50 (P2X purinoceptor 7): 4310 nM

Compound: O=C(OC[C@H]1CNc2cn(CCc3ccccc3)nc2C(=O)N1)c1ccccc1
- inhibition [1]: 33%

Compound: Cn1cc(CN2CCC(CCn3cc4c(n3)C(=O)N[C@@H](Cc3ccccc3)CN4C(=O)C3CC3)CC2)c2ccccc21
- inhibition [1]: 39%

Compound: Cc1cc(O)ccc1CN1C[C@H](COC(=O)c2cn(C)c3ccccc23)NC(=O)c2nn(CCc3ccccc3)cc21
- inhibition [1]: 88%
- IC50 (P2X purinoceptor 7): 180 nM
- inhibition [2]: 37%

Compound: Cn1cc(C(=O)OC[C@H]2CNc3cn(CCc4ccccc4)nc3C(=O)N2)c2ccccc21
- inhibition [1]: 43%

Compound: Cn1cc(CN2C[C@H](COC(=O)c3cn(C)c4ccccc34)NC(=O)c3nn(CCc4ccccc4)cc32)c2ccccc21
- inhibition [1]: 68%
- IC50 (P2X purinoceptor 7): 1070 nM
- inhibition [2]: 65%

Compound: CN([C@@H](Cc1ccc(OS(=O)(=O)c2cccc3cnccc23)cc1)C(=O)N1CCN(c2ccccc2)CC1)S(=O)(=O)c1cccc2cnccc12
- IC50 (P2X purinoceptor 7): 110 nM
- inhibition [2]: 103%

Compound: O=C1N[C@@H](COC(=O)c2cccc3ccccc23)CNc2cn(CCc3ccccc3)nc21
- inhibition [1]: 46%

Compound: O=C1N[C@@H](Cc2ccccc2)CN(C(=O)C2CC2)c2cn(CCC3CCN(Cc4cccc5ncccc45)CC3)nc21
- inhibition [1]: 24%

Compound: O=C1N[C@@H](Cc2ccccc2)CN(C(=O)C2CC2)c2cn(CCC3CCN(Cc4cccc5cnccc45)CC3)nc21
- inhibition [1]: 27%

The remaining lines, values ahead:

- inhibition [1]: 65%
- IC50 (P2X purinoceptor 7): 1420 nM
- inhibition [2]: 41%
Compound: Cn1cc(C(=O)OC[C@H]2CN(Cc3ccc([N+](=O)[O-])cc3)c3cn(CCc4ccccc4)nc3C(=O)N2)c2ccccc21

- inhibition [1]: 46%
Compound: Cc1cccc(CN2C[C@H](COC(=O)c3cn(C)c4ccccc34)NC(=O)c3nn(CCc4ccccc4)cc32)c1

- inhibition [1]: 68%
- IC50 (P2X purinoceptor 7): 1450 nM
- inhibition [2]: 42%
Compound: O=C1N[C@@H](COC(=O)c2cccc3cnccc23)CN(Cc2ccccc2)c2cn(CCc3ccccc3)nc21

- inhibition [1]: 84%
- IC50 (P2X purinoceptor 7): 740 nM
- inhibition [2]: 51%
Compound: Cc1cc(CN2C[C@H](COC(=O)c3cccc4cnccc34)NC(=O)c3nn(CCc4ccccc4)cc32)ccc1O

- inhibition [1]: 33%
Compound: Cn1cc(CN2C[C@H](COC(=O)c3cccc4cnccc34)NC(=O)c3nn(CCc4ccccc4)cc32)c2ccccc21

- inhibition [1]: 38%
Compound: O=C1N[C@@H](COC(=O)c2cccc3cnccc23)CN(Cc2ccc(Br)cc2)c2cn(CCc3ccccc3)nc21

- inhibition [1]: 94%
- IC50 (P2X purinoceptor 7): 250 nM
- inhibition [2]: 55%
Compound: Cn1cc(C(=O)OC[C@H]2CN(Cc3ccc(Cl)cc3)c3cn(CCc4ccccc4)nc3C(=O)N2)c2ccccc21

- inhibition [1]: 94%
- IC50 (P2X purinoceptor 7): 310 nM
- inhibition [2]: 105%
- Activity [3]: Dose-dependent effect
Compound: Cn1cc(C(=O)OC[C@H]2CN(Cc3ccccc3)c3cn(CCc4ccccc4)nc3C(=O)N2)c2ccccc21

- inhibition [1]: 69%
- IC50 (P2X purinoceptor 7): 1180 nM
- inhibition [2]: 48%
Compound: Cc1ccc(CN2C[C@H](COC(=O)c3cccc4cnccc34)NC(=O)c3nn(CCc4ccccc4)cc32)cc1

- inhibition [1]: 45%
Compound: Cn1cc(C(=O)OC[C@H]2CN(Cc3cccc(F)c3)c3cn(CCc4ccccc4)nc3C(=O)N2)c2ccccc21

- inhibition [1]: 87%
- IC50 (P2X purinoceptor 7): 520 nM
- inhibition [2]: 38%
Compound: Cc1ccc(CN2C[C@H](COC(=O)c3cn(C)c4ccccc34)NC(=O)c3nn(CCc4ccccc4)cc32)cc1

- inhibition [1]: 42%
Compound: Cc1cccc(CN2C[C@H](COC(=O)c3cccc4cnccc34)NC(=O)c3nn(CCc4ccccc4)cc32)c1

- inhibition [1]: 88%
- IC50 (P2X purinoceptor 7): 850 nM
- inhibition [2]: 50%
Compound: Cn1cc(C(=O)OC[C@H]2CN(Cc3ccc(Br)cc3)c3cn(CCc4ccccc4)nc3C(=O)N2)c2ccccc21

- inhibition [1]: 44%
Compound: O=C1N[C@@H](COC(=O)c2cccc3ccccc23)CN(Cc2ccccc2)c2cn(CCc3ccccc3)nc21

- inhibition [1]: 39%
Compound: Cn1cc(C(=O)OC[C@H]2CN(Cc3ccc(F)cc3)c3cn(CCc4ccccc4)nc3C(=O)N2)c2ccccc21

- inhibition [1]: 75%
- IC50 (P2X purinoceptor 7): 1280 nM
- inhibition [2]: 65%
Compound: O=C1N[C@@H](COC(=O)c2cccc3cnccc23)CN(Cc2ccc(F)cc2)c2cn(CCc3ccccc3)nc21

- inhibition [1]: 48%
Compound: Cn1cc(C(=O)OCC2CN(Cc3cccc4ccccc34)c3cn(CCc4ccccc4)nc3C(=O)N2)c2ccccc21 (single isomer, unassigned)

- inhibition [1]: 71%
- IC50 (P2X purinoceptor 7): 790 nM
- inhibition [2]: 44%
Compound: O=C1N[C@@H](COC(=O)c2cccc3cnccc23)CNc2cn(CCc3ccccc3)nc21

- inhibition [1]: 29%
Compound: COc1ccc(CN2C[C@H](COC(=O)c3cn(C)c4ccccc34)NC(=O)c3nn(CCc4ccccc4)cc32)cc1
